Reference: ChEMBL document CHEMBL3588754, “Parallel Synthesis of Hexahydrodiimidazodiazepines Heterocyclic Peptidomimetics and Their in Vitro and in Vivo Activities at μ (MOR), δ (DOR), and κ (KOR) Opioid Receptors” (J Med Chem, 2015)
Each block holds one compound with its values, some of them ahead of it. The source made the active and inactive calls.

Columns and labels:
[1] = target: Kappa-type opioid receptor (Cavia porcellus, UniProt P41144); assay: Displacement of [3H]U69593 from kappa opioid receptor in guinea pig cortices and cerebella by competition binding assay
Summary of the method: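 Guinea pig cortex and cerebellum membranes were prepared in 50 mM Tris pH 7.4 with 10 mM MgCl2. Assay used 2 nM [3H]U69,593, incubated 2 h at 25 °C. Unlabeled U50,488 defined nonspecific binding. Filtration was through GF/B filters, with scintillation counting. Ki is mean ± SD of two experiments, each in duplicate.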

[2] = target: Mu-type opioid receptor (Rattus norvegicus, UniProt P33535); assay: Displacement of [3H]DAMGO from mu opioid receptor in rat cortices by competition binding assay
Summary of the method: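 Rat cortex membranes were prepared in 50 mM Tris pH 7.4, preincubated at 37 °C for 30 min, and resuspended with 2 mg/mL bovine serum. Assay used 2 nM [3H]DAMGO. Binding was stopped by filtration through BSA-soaked GF/B filters, followed by scintillation counting. IC50 was converted to Ki. Values are mean ± SD of two experiments, each in duplicate.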

[3] = target: Delta-type opioid receptor (Rattus norvegicus, UniProt P33533); assay: Displacement of [3H]DPDPE from delta opioid receptor in rat cortices by competition binding assay
Summary of the method: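 Rat cortex membranes were prepared in 50 mM Tris pH 7.4 with 10 mM MgCl2 and 200 μM PMSF. Assay used 2 nM [3H]DPDPE, incubated 2.5 h at 25 °C. Unlabeled DPDPE defined nonspecific binding. Filtration was through BSA-soaked GF/B filters, with scintillation counting. Ki is mean ± SD of two experiments, each in duplicate.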

[4] = target: Delta-type opioid receptor (Homo sapiens, UniProt P41143); assay: Agonist activity at delta opioid receptor (unknown origin) expressed in CHO-K1 cells assessed as inhibition of forskolin-induced cAMP accumulation by FRET assay; assay type: functional, cell-based
Summary of the method: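 CHO cells stably expressing DOR, plated at 20 000 cells/well (figure legend: 100 000). Exposed to test agent with 4 μM forskolin (legend: 1 μM) in 1× PBS with 1 mM […] for 30 min at rt. HTRF cAMP read-out with europium cryptate and d2 in lysis buffer for 1 h. EC50 ± SEM from three experiments, two replicates each.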

[5] = test system: Mus musculus; assay: Toxicity in C57BL/6 mouse assessed as coordinated locomotor activity at 30 nM, icv up to 60 mins; assay type: organism-based; conditions: in vivo, icv_or_intrathecal, 1 h, 0.03 µM
Summary of the method: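 Rotorod test after seven habituation trials, the last used as baseline. Test agent 30 nmol icv, vehicle 50% DMSO/saline. Accelerating trials (0–20 rpm, 180 s max) from 10 min over 60 min. Latency to fall expressed as % change from baseline. n = 8–16 per group, repeated-measures/two-way ANOVA with Tukey.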

[6] = test system: Brain; assay: Drug uptake in C57BL/6 mouse brain at 30 mg/kg, po after 30 mins by LC-MS/MS analysis; assay type: ADME, organism-based; conditions: in vivo, 0.5 h
Summary of the method: (§1)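 Male C57BL/6J mice dosed orally at 30 mg/kg in 1:1:8 ethanol/Tween-80/saline, killed at 30, 60, or 90 min. Serum deproteinized with 4 volumes of cold MeCN. Perfused brains homogenized. Supernatants dried and reconstituted in 20% MeCN. C18 LC–MS/MS with summed ion-transition peak areas. Two mice per time point, mean peak area ± SEM.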

[7] = test system: Mus musculus; assay: Antinociceptive tolerance in C57BL/6 mouse assessed as tail withdrawal latency measured treated at 5 nmol, icv first dose second dose after 8 hrs by 55 degC Warm water tail withdrawal assay; assay type: functional
Summary of the method: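 Acute tolerance was tested in C57BL/6J mice, 8 per dose. The first icv dose was given at time 0: 3 nmol morphine or 5 nmol test agent. A second icv dose between 0.3 and 100 nmol followed 8 h later. Tail withdrawal at 55 °C was measured 30 min after the second injection. Tolerance was judged from the shift in ED50 between single and repeated treatment.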

[8] = test system: Mus musculus; assay: Antinociceptive effect in C57BL/6 mouse assessed as tail withdrawal latency measured up to 2 hrs by 55 degC Warm water tail withdrawal assay in presence of 100 nM, icv SNC80; assay type: functional, organism-based
Summary of the method: (§2)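 Test agent given to male C57BL/6J mice 2 h before agonist challenge: morphine 10 mg/kg ip, U50,488 10 mg/kg ip, or SNC-80 100 nmol icv. 55 °C warm-water tail withdrawal read 30 min after the agonist. % antinociception relative to baseline latency with 15 s cutoff.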

[9] = test system: Mus musculus; assay: Antinociceptive effect in C57BL/6 mouse assessed as tail withdrawal latency […] by 55 degC Warm water tail withdrawal assay in presence of 30 mg/kg, sc naloxone methiodide on other side of blood brain barrier impermeable opioid antagonist; assay type: functional, organism-based
[10] = test system: Mus musculus; assay: Antinociceptive effect in po dosed C57BL/6 mouse assessed as tail withdrawal latency measured up to 2 hrs by 55 degC Warm water tail withdrawal assay; assay type: functional; conditions: C57BL/6, Tail
[11] = test system: Mus musculus; assay: Antinociceptive effect in C57BL/6 mouse assessed as tail withdrawal latency measured up to 2 hrs by 55 degC Warm water tail withdrawal assay in presence of 10 mg/kg, ip morphine; assay type: functional, organism-based; summary of the method: as §2
[12] = test system: Mus musculus; assay: Antinociceptive effect in C57BL/6 mouse assessed as tail withdrawal latency measured at 30 nM, icv up to 2 hrs by 55 degC Warm water tail withdrawal assay in presence of 30 nM, icv naloxone methiodide on same side of blood brain barrier impermeable opioid antagonist; assay type: functional, organism-based
Summary of the method: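 Adult male C57BL/6J mice, 55 °C warm-water tail withdrawal. Naloxone methiodide pretreatment (30 nmol icv or 30 mg/kg sc) 30 min before the test agent (30 nmol icv in 50% DMSO/saline, or 10 mg/kg ip in 1:1:8 ethanol/Tween-80/saline). Read 30 min after the test agent. % antinociception vs baseline latency with 15 s cutoff. n = 8, mean ± SEM, one-way ANOVA/Tukey.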

[13] = test system: Serum; assay: Drug uptake in C57BL/6 mouse serum at 30 mg/kg, po after 30 mins by LC-MS/MS analysis; assay type: ADME, organism-based; conditions: in vivo, 0.5 h; summary of the method: as §1
[14] = test system: Mus musculus; assay: Antinociceptive effect in icv dosed MOR knock out C57BL/6 mouse assessed as tail withdrawal latency measured up to 2 hrs by 55 degC Warm water tail withdrawal assay; assay type: functional, organism-based
[15] = test system: Mus musculus; assay: Antinociceptive effect in C57BL/6 mouse assessed as tail withdrawal latency at 30 mg/kg, po measured up to 2 hrs by 55 degC Warm water tail withdrawal assay; assay type: functional
[16] = test system: Mus musculus; assay: Antinociceptive effect in icv dosed C57BL/6 mouse assessed as tail withdrawal latency measured up to 2 hrs by 55 degC Warm water tail withdrawal assay; assay type: functional
[17] = test system: Mus musculus; assay: Antinociceptive effect in C57BL/6 mouse assessed as tail withdrawal latency at 10 mg/kg, ip measured up to 2 hrs by 55 degC Warm water tail withdrawal assay; assay type: functional
[18] = test system: Mus musculus; assay: Antinociceptive effect in icv dosed KOR knock out C57BL/6 mouse assessed as tail withdrawal latency measured up to 2 hrs by 55 degC Warm water tail withdrawal assay; assay type: functional, organism-based
[19] = test system: Mus musculus; assay: Antinociceptive effect in ip dosed C57BL/6 mouse assessed as tail withdrawal latency measured up to 2 hrs by 55 degC Warm water tail withdrawal assay; assay type: functional; conditions: C57BL/6, Tail
[20] = test system: Mus musculus; assay: Antinociceptive effect in C57BL/6 mouse assessed as tail withdrawal latency measured at 10 mg/kg, ip […] by 55 degC Warm water tail withdrawal assay in presence of 30 mg/kg, sc naloxone methiodide on same side of blood brain barrier impermeable opioid antagonist; assay type: functional, organism-based
[21] = test system: Mus musculus; assay: Antinociceptive effect in icv dosed C57BL/6 mouse assessed as tail withdrawal latency measured up to 2 hrs by 55 degC Warm water tail withdrawal assay in presence of 4 nmol, icv ICI174864; assay type: functional, organism-based
[22] = test system: Mus musculus; assay: Antinociceptive effect in C57BL/6 mouse assessed as tail withdrawal latency measured at 30 nM, icv […] by 55 degC Warm water tail withdrawal assay in presence of 30 nM, icv naloxone methiodide on other side of blood brain barrier impermeable opioid antagonist; assay type: functional, organism-based
[23] = test system: Mus musculus; assay: Antinociceptive effect in icv treated C57BL/6 mouse assessed as tail withdrawal latency at 30 nM, icv measured up to 2 hrs by 55 degC Warm water tail withdrawal assay; assay type: functional
[24] = test system: Mus musculus; assay: Analgesic activity in ip dosed C57BL/6 mouse assessed as inhibition of acetic acid-induced writhing response measured after 5 mins by acetic acid writhing assay; assay type: functional; conditions: C57BL/6, ip
Summary of the method: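 Adult male C57BL/6J mice, eight per dose, were given a single graded ip dose in 1:1:8 ethanol/Tween-80/saline vehicle. After 25 min they received 0.9% acetic acid ip. Writhes were counted for 15 min starting 5 min later. % antinociception was taken relative to the ip vehicle group, and ED50 with 95% CI was obtained by regression.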

[25] = test system: Mus musculus; assay: Antinociceptive effect in icv dosed C57BL/6 mouse assessed as tail withdrawal latency measured up to 2 hrs by 55 degC Warm water tail withdrawal assay in presence of 0.5 mg/kg, sc naltrindole; assay type: functional, organism-based
[26] = test system: Mus musculus; assay: Antinociceptive effect in C57BL/6 mouse assessed as tail withdrawal latency measured up to 2 hrs by 55 degC Warm water tail withdrawal assay in presence of 10 mg/kg, ip U50488; assay type: functional, organism-based; summary of the method: as §2

SMILES: CC(C)C[C@H]1CN2C(=CC3=NC[C@H](Cc4ccccc4)N3C[C@@H]2Cc2ccc(O)cc2)N1CCc1ccccc1
Ki [1]: 0.642 µM
Ki [2]: 0.949 µM
Ki [3]: 0.037 µM
EC50 [4]: 1.64 µM

SMILES: CC(C)C[C@H]1CN2C(=CC3=NC[C@H](C(C)C)N3C[C@@H]2Cc2ccccc2)N1
Ki [1]: 1.08 µM
Ki [2]: > 10 µM
Ki [3]: ≥ 10 µM

SMILES: Oc1ccc(C[C@H]2CN3C(=CC4=NC[C@H](Cc5ccccc5)N4C[C@@H]3Cc3ccccc3)N2CCc2ccccc2)cc1
Ki [1]: > 10 µM
Ki [2]: 3.15 µM
Ki [3]: 1.28 µM

SMILES: Oc1ccc(C[C@H]2CN3C(=CC4=NC[C@H](Cc5ccc(O)cc5)N4C[C@@H]3Cc3ccc(O)cc3)N2CCc2ccccc2)cc1
Ki [1]: 1.55 µM
Ki [2]: 0.246 µM
Ki [3]: 0.392 µM

SMILES: Oc1ccc(C[C@H]2CN3C(=CC4=NC[C@H](Cc5ccc(O)cc5)N4C[C@@H]3Cc3ccccc3)N2CCc2ccccc2)cc1
Ki [1]: 0.767 µM
Ki [2]: 0.393 µM
Ki [3]: 0.05 µM

SMILES: CC(C)C[C@H]1CN2C(=CC3=NC[C@H](C(C)C)N3C[C@@H]2Cc2ccc(O)cc2)N1
Ki [1]: 0.209 µM
Ki [2]: 1.19 µM
Ki [3]: 0.215 µM

SMILES: Oc1ccc(C[C@H]2CN3C(=CC4=NC[C@H](Cc5ccccc5)N4C[C@@H]3Cc3ccc(O)cc3)N2CCc2ccccc2)cc1
Ki [1]: 1.31 µM
Ki [2]: 0.878 µM
Ki [3]: 0.188 µM

Ki [1]: 2.37 µM
Ki [2]: 0.605 µM
Ki [3]: 0.069 µM
SMILES: Oc1ccc(C[C@H]2CN3C(=CC4=NC[C@H](Cc5ccc(O)cc5)N4C[C@@H]3Cc3ccccc3)N2)cc1

SMILES: CC(C)C[C@H]1CN2C(=CC3=NC[C@H](C(C)C)N3C[C@@H]2Cc2ccc(O)cc2)N1CCc1ccccc1
Activity [5]: Non-toxic
Drug uptake [6]: Not Active
ED50 [7]: 2.32 nmol
Activity [8]: Active
Activity [9]: Active
ED50 [10]: 23.2 mg/kg
Ki [1]: 0.023 µM
Activity [11]: Active
inhibition [12]: inactive
Drug uptake [13]: Active
inhibition [14]: inactive
Time [15]: 110 min
Activity [16]: Dose-dependent effect
Time [17]: 80 min
inhibition [18]: inactive
ED50 [19]: 5.09 mg/kg
inhibition [20]: inactive
inhibition [21]: inactive
Ki [3]: 0.032 µM
Activity [22]: Active
Time [23]: 80 min
ED50 [24]: 0.07 mg/kg
inhibition [25]: inactive
Activity [26]: Active
EC50 [4]: 0.366 µM
